Data: PubChem BioAssay AID1216 (Sanford-Burnham Center for Chemical Genomics, 2008)
Hit rate of the full screen: of about 190,000 compounds, about 660 (0.35%) were called active. The sample as a whole holds a higher share of actives than the screen did. Values without a mark were called inactive.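 Rule for the calls: active = activation factor of 2 or more at 20 µM; inactive = the rest.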

The compounds below were run against Mannose-6-phosphate isomerase (Homo sapiens) (UniProt P34949) (assay: human PMI activators, high substrate, primary screen, biochemical, fluorescence intensity, near-saturating mannose 6-phosphate (AID 1216)). Conditions: coupled PMI enzyme assay, resazurin fluorescence, 20 min; at 20 µM; hits give high values.
Chain of Mannose-6-phosphate isomerase (Homo sapiens) (P34949 whole entry, looked up): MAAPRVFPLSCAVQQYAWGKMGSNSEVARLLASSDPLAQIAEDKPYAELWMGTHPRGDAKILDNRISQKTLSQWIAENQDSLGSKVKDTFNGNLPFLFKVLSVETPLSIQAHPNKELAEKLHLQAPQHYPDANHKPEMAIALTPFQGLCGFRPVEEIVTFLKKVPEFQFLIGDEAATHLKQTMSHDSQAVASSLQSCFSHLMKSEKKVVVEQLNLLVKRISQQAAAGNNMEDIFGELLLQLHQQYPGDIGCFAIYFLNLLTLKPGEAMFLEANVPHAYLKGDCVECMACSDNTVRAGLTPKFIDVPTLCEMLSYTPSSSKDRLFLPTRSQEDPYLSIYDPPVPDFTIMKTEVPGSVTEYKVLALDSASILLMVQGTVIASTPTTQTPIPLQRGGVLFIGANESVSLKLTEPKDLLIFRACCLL
Outline: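 Test system: human phosphomannose isomerase with PGI, G6PDH, diaphorase coupling enzymes; amount: 15 ng/mL PMI; incubation: enzyme reaction with compound 20 min at room temperature; technique: resorufin fluorescence (Ex 544/Em 590 nm) from resazurin via diaphorase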

SMILES	activation factor
O=C1N=c2ccccc2=C/C1=C\c1c(O)[nH]c(=S)[nH]c1=O	2.1 (active)
COc1ccccc1N=Nc1c(O)[nH]c(=S)[nH]c1=O	0.9
Cc1ccc2c(c1)=C/C(=C\c1c(O)[nH]c(=O)[nH]c1=O)C(=O)N=2	0.5
O=C(CSC1c2ccccc2-c2ccccc21)N/N=C/c1ccccc1	0.9
Cc1cccc(OP(=O)(Oc2cccc(C)c2)OC(c2ccccc2)C(F)(F)F)c1 (stereo not given)	0.9
